Changes are numbered by the printed parent chain. Read-outs that look alike come from different tables or passages of the source. Each block holds one molecule with its values, some of them ahead of it.
What was measured:
[1] = target: T1, E340N mutant bovine olfactory CNG channel (Bos taurus, UniProt Q03041, E340N); assay: Blockage of macroscopic current by external Ca2+ or Mg2+, outside-out patches; type: biochemical; conditions: for Ki: mean ± SD
T1 sequence (Q03041 1-663 E340N): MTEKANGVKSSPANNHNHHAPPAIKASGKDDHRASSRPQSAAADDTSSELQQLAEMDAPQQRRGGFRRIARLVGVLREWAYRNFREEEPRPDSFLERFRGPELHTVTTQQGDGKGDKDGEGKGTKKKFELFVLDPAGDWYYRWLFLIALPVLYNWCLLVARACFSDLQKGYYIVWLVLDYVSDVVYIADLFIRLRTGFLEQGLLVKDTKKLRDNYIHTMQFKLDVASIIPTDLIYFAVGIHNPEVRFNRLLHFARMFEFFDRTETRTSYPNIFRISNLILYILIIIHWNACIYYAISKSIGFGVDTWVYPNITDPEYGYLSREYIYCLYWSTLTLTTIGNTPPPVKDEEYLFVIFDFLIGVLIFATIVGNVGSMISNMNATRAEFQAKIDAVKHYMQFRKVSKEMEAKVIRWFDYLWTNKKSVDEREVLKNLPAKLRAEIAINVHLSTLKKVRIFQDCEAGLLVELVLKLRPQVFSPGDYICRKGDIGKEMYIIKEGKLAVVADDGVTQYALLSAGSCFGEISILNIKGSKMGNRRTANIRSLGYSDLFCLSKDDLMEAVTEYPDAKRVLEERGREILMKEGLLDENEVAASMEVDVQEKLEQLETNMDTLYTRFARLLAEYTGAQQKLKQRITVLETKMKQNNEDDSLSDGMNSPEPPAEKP
Method in brief: (§1)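 Xenopus oocytes injected with wild-type or mutant channel mRNA; outside-out patches with 100 μM cGMP in the pipette. Bath: 110 mM NaCl, 2 mM EDTA, 10 mM HEPES, pH 7.4, plus Ca2+ (NTA-buffered) or Mg2+ (EDTA-buffered); unbuffered above 0.1 mM. Five 1-s ramps (−80 to +80 mV) averaged, leak subtracted. Current normalised to divalent-free current at the same voltage, Hill-fitted per patch; Ki and n given as mean ± SD.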

[2] = target: T2, E340N^‡ mutant bovine olfactory CNG channel (Bos taurus, UniProt Q03041, E340Q); assay: as above; type: biochemical
T2 sequence (Q03041 1-663 E340Q): T1 sequence (Q03041 1-663 E340N) with N340Q
Method in brief: as §1

[3] = target: T3, E340G mutant bovine olfactory CNG channel (Bos taurus, UniProt Q03041, E340G); assay: Blockage of macroscopic current by internal Ca2+, inside-out patches; type: biochemical; conditions: read-out: K i for internal Ca2+ blockage, +80 mV, 1 mM cGMP, average
T3 sequence (Q03041 1-663 E340G): T1 sequence (Q03041 1-663 E340N) with N340G

[4] = target: T3, E340G mutant bovine olfactory CNG channel; assay: Divalent cation permeation, outside-out patches in bi-ionic conditions; type: biochemical; conditions: for reversal potential, V rev: internal Na
Method in brief: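 Outside-out oocyte patches; the pipette held 1 mM cGMP and 110 mM NaCl. External 110 mM NaCl was replaced by 73.3 mM CaCl2 or MgCl2. From a 0 mV holding potential, 150-ms steps were given from −80 to +80 mV in 20-mV increments. I_Ca/I_Na was taken at −80 mV, and reversal potential under bi-ionic conditions (internal Na+, external divalent); mean ± SD.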

[5] = target: native olfactory CNG channels; conditions: cited from earlier work
[6] = target: T3, E340G mutant bovine olfactory CNG channel; type: biochemical
[7] = external Mg2+, −80 mV, one experiment

- n, Hill coefficient of blockage ([1]; external Ca2+, +80 mV): 0.6 ± 0.2
- Ki ([1]; external Ca2+, +80 mV): 29000 ± 6000 µM
- n, Hill coefficient of blockage ([1]; external Ca2+, −80 mV): 0.6 ± 0.1
- Ki ([1]; external Ca2+, −80 mV): 6500 ± 4000 µM
- n, Hill coefficient of blockage ([2]; external Ca2+, +80 mV): 0.5 ± 0.2
- Ki ([2]; external Ca2+, +80 mV, mean ± SD): 19000 ± 12000 µM
- n, Hill coefficient of blockage ([2]; external Ca2+, −80 mV): 0.4 ± 0.2
- Ki ([2]; external Ca2+, −80 mV, mean ± SD): 2100 ± 600 µM
- Ki [3]: 1500 ± 400 µM
- reversal potential, V rev ([4]; external Ca2+): 24 ± 5 mV
- I Ca/I Na ([4]; −80 mV, external 73.3 mM CaCl2 vs 110 mM NaCl): 0.16 ± 0.03
Compound: [Ca+2] [Ca^2+]
- Ki ([5]; read-out: K i for external Ca2+ blockage, frog, +80 mV, ref Dzeja et al. 1999): ~2000 µM
- Ki ([5]; read-out: K i for external Ca2+ blockage, frog, −70 mV, ref Dzeja et al. 1999): 265 µM

- n, Hill coefficient of blockage ([1]; external Mg2+, +80 mV): 0.6 ± 0.1
- Ki ([1]; external Mg2+, +80 mV): 50000 ± 3600 µM
- n, Hill coefficient of blockage ([1]; external Mg2+, −80 mV): 0.6 ± 0.1
- Ki ([1]; external Mg2+, −80 mV): 17000 ± 7200 µM
- n, Hill coefficient of blockage ([2]; external Mg2+, +80 mV, one experiment): 0.3
- Ki [2, 7]: 3400 µM
- n, Hill coefficient of blockage [2, 7]: 0.5
- reversal potential, V rev ([4]; external Mg2+): 45 ± 15 mV
Compound: [Mg+2] [Mg^2+]

- P max (+80 mV) ([6]; cGMP): 0.77 ± 0.08
- P max (−80 mV) ([6]; cGMP): 0.79 ± 0.06
- L, equilibrium gating constant ([6]; cGMP, allosteric model fit, mean ± SD): 5.2 ± 1.3
- EC50 ([6]; read-out: K 1/2 (single-channel open probability), cGMP, −80 mV, average): 14 ± 5 µM
- EC50 ([6]; read-out: K 1/2,cG, −80 mV, single patch, Fig. 2 fit): 11.6 µM
Compound: Nc1nc2c(ncn2[C@@H]2O[C@@H]3COP(=O)(O)O[C@H]3[C@H]2O)c(=O)[nH]1 [cGMP]
